MrgX1 antagonist – blocks BAM8-22 activation of human MrgX1 receptor. AID 588676. MRGX1-HEK293 calcium flux, Fluo-4, BAM8-22 antagonism; active compounds read low. 310,000 tested, 1.3% active. B-score at 10 µM. Q96LB2;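 active = calcium-response B-score plate-corrected more than 3 library SD below zero, starting fluorescence within 5 deviations, no agonist response on first addition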;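 note: peak minus trough fluorescence over baseline after final BAM8-22 challenge near maximal dose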
Target sequence (Q96LB2 whole entry, looked up): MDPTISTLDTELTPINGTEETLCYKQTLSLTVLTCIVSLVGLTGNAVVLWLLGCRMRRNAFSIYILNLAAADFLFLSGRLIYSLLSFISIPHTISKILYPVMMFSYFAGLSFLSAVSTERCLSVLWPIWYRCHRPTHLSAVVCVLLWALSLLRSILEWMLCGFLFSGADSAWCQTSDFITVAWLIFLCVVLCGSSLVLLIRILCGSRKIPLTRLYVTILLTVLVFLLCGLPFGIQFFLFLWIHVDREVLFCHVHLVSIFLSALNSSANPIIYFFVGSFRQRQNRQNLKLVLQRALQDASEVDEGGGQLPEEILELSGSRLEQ
RGS4 pot – potentiators or activators of RGS4 | HEK293 M3R/inducible RGS4, carbachol calcium flux Fluo4; active compounds read low | B-score at 10 µM | 310,000 tested, 0.92% active | AID 463111;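 active = B-score of the integrated calcium signal more than 4 SD below the library mean, with starting fluorescence not abnormally high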;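 note: negative B-score means reduced calcium response which marks RGS4 activation or potentiation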
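Also added: carbachol at ECmax as muscarinic agonist stimulus; Assay system: HEK293 cells with stable M3R and inducible RGS4; Timing: overnight RGS4 induction, 30 min dye load 37 °C, 20 min compound RT; Measured by: Fluo4-AM (2 µM) calcium-flux fluorescence, kinetic read.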
RGS4 block – inhibitors of human RGS4; P49798; HEK293 M3R/RGS4 inducible, Fluo-4 calcium flux; active compounds read high; triggered by carbachol at its EC20; B-score at 10 µM; 310,000 tested, 0.45% active; AID 463165;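 active = B-score, a plate-corrected calcium signal, over three deviations above library mean, with baseline fluorescence within five deviations of library mean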;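 note: RGS4 expression induced by doxycycline in cells with stable M3 receptor; B-score is computed from the integrated fluorescence ratio over baseline after carbachol; higher B-score means a larger calcium signal and so more RGS4 inhibition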
Target sequence (P49798 whole entry, looked up): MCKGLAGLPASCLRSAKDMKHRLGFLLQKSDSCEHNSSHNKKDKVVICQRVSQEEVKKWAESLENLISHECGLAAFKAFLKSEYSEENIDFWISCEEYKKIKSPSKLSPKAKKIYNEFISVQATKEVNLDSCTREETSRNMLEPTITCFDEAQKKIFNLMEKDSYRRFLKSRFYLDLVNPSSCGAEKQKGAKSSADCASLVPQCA
MrgX1 ag – activates human MrgX1 receptor signaling; Q96LB2; AID 588627; 310,000 tested, 0.44% active; MrgX1-HEK293 cells, Fluo-4 calcium fluorescence, agonist mode; active compounds read high; B-score at 10 µM;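 active = calcium response B-score plate-corrected fluorescence ratio at least 3 library SD, with starting fluorescence B-score inside 5 SD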
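Material: MrgX1-expressing HEK293 cells; input: 15,000 cells per well; doses: test compound given as first of three sequential additions; schedule: overnight plating before 1 h dye loading; technique: Fluo-4 NW calcium-flux fluorescence, kinetic read; evaluation: baseline-normalised fluorescence change ratio, B-scored; control set: plate-wise positive and negative controls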
MrgX1 allo act – allosterically activates human MrgX1 receptor signaling; MrgX1-HEK293, Fluo-4 calcium flux, FDSS; active compounds read high; 310,000 tested, 0.63% active; B-score at 10 µM; Q96LB2;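 active = plate-corrected calcium response at least 3 library SD above typical, normal starting fluorescence, not activating the receptor alone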;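 note: compound read alongside a low EC10 to EC30 dose of BAM8-22 agonist; peak minus trough fluorescence over baseline measured at the second addition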
Numbers without * were called inactive; i = inactive; . = no result given. Rows were chosen to be rich in hits. Some 3.5% of all compounds tested hit in one or more screens of this group.

SMILES	MrgX1 antagonist	RGS4 pot	RGS4 block	MrgX1 ag	MrgX1 allo act
O=C(c1cc(N2CCOCC2)c(F)cc1[N+](=O)[O-])N1CCOCC1	i	i	i	i	i
CCN(CC(=O)Nc1ccccc1C(F)(F)F)C(=O)c1ccc2[nH]c3c(c2c1)CC(C)CC3 (centres undefined)	i	i	i	i	i
Cn1c(-c2c(N)n(C3CCCC3)c3nc4ccccc4nc23)nc2ccccc21	-7.4*	-9*	i	i	i
O=C(/C=C/c1ccccc1)c1cc(Br)ccc(=O)c1O	i	i	i	i	11*
Cc1sccc1C1C(C#N)=C(N)SC(N)=C1C#N	i	i	i	i	i
CCCCCCCCCCCCCCCC[n+]1cccc(C(=O)N(CC)CC)c1	i	-9.9*	i	i	i
N#Cc1c(NC(=S)NC(=O)c2ccccc2)sc2c1CCN(CCc1ccccc1)C2	i	i	i	58*	i
Oc1c(Cl)cc(Cl)cc1CNc1nc2ccccc2[nH]1	i	i	i	i	i
C=C1c2cc(C)ccc2NC(=O)N1c1ccc(C)cc1	i	i	i	i	i
CCCn1nnnc1COc1ccc(C(N)=O)cc1	i	i	i	i	i
COc1c(-c2ccc(O)cc2)oc2cc(O)cc(O)c2c1=O	i	.	.	i	i
CCOC(=O)C1(CCCc2ccccc2)CCN(C(=O)CN2CCOC2=O)CC1	i	i	i	i	7.3*
Cc1cccc(NC(=O)c2cc[n+]([O-])cc2)c1C	i	i	i	i	i
Cc1onc(-c2ccccc2)c1C(=O)NC(=S)NNC(=O)c1ccncc1	i	i	i	i	i
Cc1ccc(S(=O)(=O)NCC(=O)N(CC(=O)NCc2ccco2)Cc2ccccc2)cc1	i	i	i	36*	i
CC(Oc1ccc(-c2ccccc2)c(F)c1)c1ccn(S(=O)(=O)c2ccc(Br)cc2)n1 (centres undefined)	-5.7*	i	i	i	i
COc1ccc(/C=N/OC/C(O)=C(\C#N)c2nc3ccccc3[nH]2)cc1	-5.6*	i	i	i	i
N=C(N)SCc1cn(-c2ccccc2)nc1-c1ccc(Br)cc1	.	-7.5*	i	.	.
CCOc1ccc(NC(=O)CC2C(=O)NCCN2C(=O)Nc2ccccc2)cc1 (centres undefined)	i	i	i	i	i
COc1ccc(/C=C2\N=C3CCCCCN3C2=O)cc1OC	-4.7*	i	i	i	i
N#C/C(=C(/O)CCl)c1nc(-c2ccccc2)cs1	-6.1*	i	i	i	i
CCn1c(SCC(=O)c2ccc(Br)cc2)nnc1C(C)NC(=O)Cc1ccc(OC)cc1 (centres undefined)	i	i	i	i	i
COc1cccc(/C=C2\CCc3ccccc3C2=O)c1	i	i	i	i	i
O=C(Oc1cccc2cccnc12)c1cccc(N2C(=O)C3C4CCC(C4)C3C2=O)c1 (centres undefined)	i	i	6*	i	i
O=C(N/N=C/c1ccc(N2CCOCC2)cc1)c1cccs1	i	i	i	i	i
SMILES	MrgX1 antagonist	RGS4 pot	RGS4 block	MrgX1 ag	MrgX1 allo act
CN(Cc1c(F)cccc1Cl)C(=O)CNC(=O)c1sc2ccccc2c1Cl	i	i	i	i	i
CCOC(=O)C1=C(C)Nc2nc(SCC)nn2C1c1ccc(OC)cc1 (centres undefined)	i	i	i	i	i
O=C(Nc1ccccc1-c1ccccc1)NC1CC2CCCC(C1)N2CCc1ccccc1 (centres undefined)	i	-7.1*	i	i	i
Cc1ccc(/C([O-])=C(/C(=S)NCc2ccco2)[n+]2ccccc2)cc1	i	i	4.7*	i	i
Cc1ccc(NC(=O)C2CCCN2S(=O)(=O)c2ccc3c(c2)n(C)c(=O)c(=O)n3C)cc1C (centres undefined)	i	-7*	i	i	i
O=[N+]([O-])c1ccc(-c2nc(-c3cccs3)c(-c3cccs3)[nH]2)cc1	i	-8.9*	i	i	i
CCOc1cc(/C=C2/C(=N)N3C(=NC2=O)SN=C3S(C)(=O)=O)ccc1OS(=O)(=O)c1ccccc1	i	i	i	i	27*
CCN(CC)S(=O)(=O)c1ccc(-c2nnc(SCC(=O)Nc3cc(OC)cc(OC)c3)o2)cc1	-4.6*	i	i	i	i
CCCCOc1ccc(C(O)(CC)CCN2CCOCC2)cc1 (centres undefined)	-6.3*	i	i	i	i
COc1ccc(Sc2ccccc2CN(C)C)cc1OC	i	i	i	i	i
O=C(Cc1cccc(C(F)(F)F)c1)NCc1cccc(Cl)c1	i	i	i	i	i
CCOc1ccccc1/C=C(\C#N)C(=O)NC1CC1	i	i	i	i	i
CCOC(=O)C1CCCN(C(=O)CS(=O)(=O)Cc2ccccc2)C1 (centres undefined)	i	i	i	i	i
Nc1[nH]c2cc([N+](=O)[O-])ccc2c1-c1ccccn1	-7.6*	i	i	i	i
CC1CCN(c2cc(N)c(Cl)cc2[N+](=O)[O-])CC1	i	i	i	i	7.3*
COc1cc(NC(=O)c2ccccc2-c2ccccc2)cc(OC)c1OC	i	i	i	i	i
Clc1ccccc1C1=CC(c2ccco2)n2ncnc2N1 (centres undefined)	i	i	i	29*	i
O=C(CN1CCN(CC(=O)Nc2cccc(F)c2)CC1)Nc1ccc(-c2ccccc2)cc1	i	i	i	i	i
Cn1c(SCC(=O)c2ccc(O)cc2O)nnc1-c1ccccc1	i	i	i	i	i
CN(C)N1C(N)=C(C#N)C(c2cccnc2)C2=C1CC(C)(C)CC2=O (centres undefined)	-4.8*	i	i	i	i
CCN1C(=O)C(O)(CC(=O)/C=C/C=C/c2ccccc2)c2ccccc21 (centres undefined)	i	i	i	i	i
Cc1cccc(C)c1-n1c(C)nn(CC2CC2)c1=O	i	i	i	i	i

Assay outcomes (PubChem)
